Measured values reported in ChEMBL document CHEMBL4152216, “Syntheses and anti-pancreatic cancer activities of rakicidin A analogues” (Eur J Med Chem, 2018).

Key:
PANC-1 [1] = test: Cytotoxicity against human PANC1 cells after 72 hrs under normoxic condition by MTT assay; assay type: functional, cell-based; conditions: PANC-1, 72 h
In short: (§1)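 PANC-1, PATU8988T and ASPC-1 cells were grown in DMEM with 10% FBS at 37 °C and 5% CO2, then seeded at 4000 cells/well. Compounds were added at various concentrations after 6 h. Normoxic plates stayed at 37 °C, 5% CO2. Hypoxic plates went into a chamber purged 10 min with 5% CO2/1% O2/94% N2, sealed, at 37 °C. After 72 h, MTT was added for 4 h, formazan dissolved in DMSO and read at 570 nm. IC50 is the mean ± SD of three independent experiments.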

PANC-1 [2] = test: Selectivity index, ratio of IC50 against human PANC1 cells under normoxic condition to IC50 for human PANC1 cells under hypoxic condition; assay type: functional
In short: (§2)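 Hypoxic selectivity index is IC50 (normoxia)/IC50 (hypoxia). Both IC50s come from the 72 h MTT assay in the same cell line, run under normoxia (37 °C, 5% CO2) or a sealed 1% O2/5% CO2/94% N2 chamber, each the mean of three independent experiments.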

PANC-1 [3] = test: Inhibition of cancer stem cell population of human PANC1 cells assessed as CD24+/CD44+/ESA+ cell population level at 0.15 uM after 48 hrs by flow cytometric analysis (reference value: 1.7%); assay type: functional; set-up: scale not given: the % may be the effect or the level left
PANC-1 [4] = test: Cytotoxicity against human PANC1 cells after 72 hrs under hypoxic condition by MTT assay; assay type: functional, cell-based; conditions: PANC-1, 72 h; in short: as §1
PANC-1 [5] = test: Antitumor activity against human PANC1 cells xenografted in zebrafsh yolk assessed as tumor growth inhibition at 66.7 uM after 2 days by fluorescence microscopy; assay type: functional
In short: (§3)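 About 300 PANC-1 cells were microinjected into the yolk of 2 dpf wild-type AB zebrafish, which were held at 35 °C to 3 dpf. Fish were then randomized to 6-well plates, 30 per well, and dosed once with compound at 0.005–50 µM. Gemcitabine 66.7 µM served as positive control and 10% aqueous castor oil as blank. After 2 days at 35 °C, 15 fish per group were imaged by fluorescence microscopy. Inhibition (%) = (1 − S(sample)/S(blank)) × 100, mean ± SEM, n = 15.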

ASPC1 [6] = test: Cytotoxicity against human Aspc-1 cells after 72 hrs under hypoxic condition by MTT assay; assay type: functional, cell-based; conditions: ASPC1, 72 h; in short: as §1
ASPC1 [7] = test: Cytotoxicity against human Aspc-1 cells after 72 hrs under normoxic condition by MTT assay; assay type: functional, cell-based; conditions: ASPC1, 72 h; in short: as §1
[8] = biological target: T1, Aldehyde dehydrogenase, mitochondrial (Homo sapiens) (UniProt P05091); test: Inhibition of ALDH in human PANC1 cells assessed as aldefluor positive cells at 0.5 uM after 72 hrs in presence of DEAB by aldefluor assay (reference value: 0.455%); assay type: cell-based; set-up: scale not given: the % may be the effect or the level left
T1 sequence (whole entry): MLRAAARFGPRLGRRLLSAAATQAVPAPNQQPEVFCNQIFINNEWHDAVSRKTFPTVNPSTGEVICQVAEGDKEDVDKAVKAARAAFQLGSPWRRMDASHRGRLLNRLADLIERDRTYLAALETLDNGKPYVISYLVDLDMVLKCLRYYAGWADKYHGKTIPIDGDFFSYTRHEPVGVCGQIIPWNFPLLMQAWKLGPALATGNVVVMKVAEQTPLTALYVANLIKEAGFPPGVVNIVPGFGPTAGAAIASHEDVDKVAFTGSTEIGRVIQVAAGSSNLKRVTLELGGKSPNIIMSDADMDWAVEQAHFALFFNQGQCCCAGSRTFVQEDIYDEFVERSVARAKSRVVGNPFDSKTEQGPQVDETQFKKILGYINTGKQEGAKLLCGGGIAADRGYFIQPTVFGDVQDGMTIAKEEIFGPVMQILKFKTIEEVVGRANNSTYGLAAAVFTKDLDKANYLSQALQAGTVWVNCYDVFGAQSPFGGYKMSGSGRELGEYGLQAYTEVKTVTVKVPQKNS
In short: (§4)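 PANC-1 cells were seeded at 5×10^4 cells/well and exposed after 6 h to compound (0.2 µM; ADR 0.5 µM) for 72 h. Living cells were suspended in assay buffer and incubated with Aldefluor substrate for 60 min at 37 °C. A parallel sample received substrate plus the ALDH inhibitor DEAB as negative control. Readout was percentage of ALDH+ cells, mean ± SEM, n = 3.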

ASPC1 [9] = test: Selectivity index, ratio of IC50 against human Aspc-1 cells under normoxic condition to IC50 for human Aspc-1 cells under hypoxic condition; assay type: functional; in short: as §2
PANC-1 [10] = test: Increase in tumor initiating cell frequency in human PANC1 cells xenografted in BALB/c nude mouse at 0.5 uM measured after 7 days; assay type: cell-based; conditions: in vivo, 168 h
In short: (§5)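 PANC-1 cells were treated in vitro with compound (ADR at 0.5 µM) for 48 h, collected, and injected subcutaneously at limiting cell doses into 5-week-old female BALB/c nude mice. Tumor formation rate was scored after 7 days. Tumor-initiating frequency was derived by limiting-dilution analysis with Poisson statistics against vehicle.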

[11] = biological target: T1, Aldehyde dehydrogenase, mitochondrial (Homo sapiens); test: Inhibition of ALDH in human PANC1 cells assessed as aldefluor positive cells at 0.5 uM after 72 hrs by aldefluor assay (reference value: 12.5%); assay type: cell-based; set-up: scale not given: the % may be the effect or the level left; in short: as §4
PANC-1 [12] = test: Antitumor activity against human PANC1 cells xenografted in zebrafsh yolk assessed as tumor growth inhibition at 0.005 uM after 2 days by fluorescence microscopy; assay type: functional; in short: as §3
PANC-1 [13] = test: Antitumor activity against human PANC1 cells xenografted in zebrafsh yolk assessed as tumor growth inhibition at 50 uM after 2 days by fluorescence microscopy; assay type: functional; in short: as §3
PANC-1 [14] = test: Antitumor activity against human PANC1 cells xenografted in zebrafsh yolk assessed as tumor growth inhibition at 5 uM after 2 days by fluorescence microscopy; assay type: functional; in short: as §3
Danio rerio = test: Toxicity in zebrafish xenografted with human PANC1 cells at 50 uM after 2 days by fluorescence microscopy; assay type: organism-based; conditions: 48 h
PANC-1 [15] = test: Antitumor activity against human PANC1 cells xenografted in zebrafsh yolk assessed as tumor growth inhibition at 0.05 uM after 2 days by fluorescence microscopy; assay type: functional; in short: as §3
PaTu 8988t [16] = test: Cytotoxicity against human PA-TU-8988T cells after 72 hrs under normoxic condition by MTT assay; assay type: functional, cell-based; in short: as §1
PaTu 8988t [17] = test: Cytotoxicity against human PA-TU-8988T cells after 72 hrs under hypoxic condition by MTT assay; assay type: functional, cell-based; in short: as §1
PaTu 8988t [18] = test: Selectivity index, ratio of IC50 against human PA-TU-8988T cells under normoxic condition to IC50 for human PA-TU-8988T cells under hypoxic condition; assay type: functional; in short: as §2
PANC-1 [19] = test: Antitumor activity against human PANC1 cells xenografted in zebrafsh yolk assessed as tumor growth inhibition at 0.5 uM after 2 days by fluorescence microscopy; assay type: functional; in short: as §3
[20] = biological target: T1, Aldehyde dehydrogenase, mitochondrial (Homo sapiens); test: Inhibition of ALDH in human PANC1 cells assessed as aldefluor positive cells at 0.2 uM after 72 hrs by aldefluor assay (reference value: 12.5%); assay type: cell-based; set-up: scale not given: the % may be the effect or the level left; in short: as §4
[21] = biological target: T1, Aldehyde dehydrogenase, mitochondrial (Homo sapiens); test: Inhibition of ALDH in human PANC1 cells assessed as aldefluor positive cells at 0.2 uM after 72 hrs in presence of DEAB by aldefluor assay (reference value: 0.455%); assay type: cell-based; set-up: scale not given: the % may be the effect or the level left; in short: as §4
PANC-1 [22] = test: Inhibition of tumorsphere formation in human PANC1 cells assessed as reduction in number of tumor spheres at 0.25 uM after 7 days; assay type: functional
In short: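 Tumorsphere formation: single-cell PANC-1 suspensions were plated in ultra-low-attachment wells at 2,000 cells/mL in Complete MammoCult medium, with compound at 0.25 µM. Tumorspheres were counted after 7 days. Three repeats, mean ± SEM.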

PANC-1 [23] = test: Antitumor activity against human PANC1 cells xenografted in BALB/c nude mouse assessed as reduction in tumor initiating cell frequency at 0.1 to 0.25 uM measured after 7 days; assay type: functional; in short: as §5
ASPC1 [24] = test: Potency index, ratio of […] for rakicidin A to IC50 for test compound for cytotoxicity against human Aspc-1 cells after 72 hrs under hypoxic condition by MTT assay; assay type: functional

SMILES | IC50 (PANC-1 [1]) | Ratio IC50 (PANC-1 [2]) | Activity (PANC-1 [3]) | IC50 (PANC-1 [4]) | IC50 (ASPC1 [6]) | IC50 (ASPC1 [7]) | Ratio IC50 (ASPC1 [9]) | TGI (PANC-1 [12]) | TGI (PANC-1 [13]) | TGI (PANC-1 [14]) | Activity (Danio rerio) | TGI (PANC-1 [15]) | IC50 (PaTu 8988t [16]) | IC50 (PaTu 8988t [17]) | Ratio IC50 (PaTu 8988t [18]) | TGI (PANC-1 [19]) | other results
Nc1ccn([C@@H]2O[C@H](CO)[C@@H](O)C2(F)F)c(=O)n1 [GEMCITABINE] | 400 nM | 0.24 | 1.4% | 1700 nM |  |  |  |  |  |  |  |  |  |  |  |  | TGI (PANC-1 [5]): 55%
COc1cccc2c1C(=O)c1c(O)c3c(c(O)c1C2=O)C[C@@](O)(C(=O)CO)C[C@@H]3O[C@H]1C[C@H](N)[C@H](O)[C@H](C)O1.Cl [DOXORUBICIN HYDROCHLORIDE] | 480 nM | 0.29 | 8.9% | 1700 nM | 2000 nM | 1600 nM | 0.78 |  |  |  |  |  |  |  |  |  | Activity [8]: 0.964%; fold change (FC) (PANC-1 [10]): 1.6; Activity [11]: 18.8%
C=C1/C=C/C(=O)N(C)CC(=O)NCC(=O)O[C@@H]([C@H](C)CCCCCCCCCCCCCC)[C@H](C)C(=O)N1 | 2480 nM | 7.93 |  | 310 nM | 490 nM | 4170 nM | 8.6 | 14% | 47% | 26% | Non-Toxic | -2% | 2470 nM | 440 nM | 5.67 | 6% | 
C=C1/C=C/C(=O)N(C)CC(=O)N[C@@H](CC(=O)NC2CC2)C(=O)O[C@@H]([C@H](C)CCCCCCCCCCCCCC)[C@H](C)C(=O)N1 | 130 nM | 5.25 | 0.5% | 24 nM | 22 nM | 270 nM | 12.27 | 15% | 45% | 22% | Non-Toxic | 10% | 200 nM | 24 nM | 8.3 | 5% | Activity [20]: 5.84%; Activity [21]: 0.746%; fold change (FC) (PANC-1 [22]): 8.7; fold change (FC) (PANC-1 [23]): 19; Ratio IC50 (ASPC1 [24]): 4
